Results: ChEMBL document CHEMBL3045304, “Sesquiterpene lactones with potential use as natural herbicide models. 2. guaianolides” (2000)
The source made the active and inactive calls. No cut-off for these calls is given here.

Legend:
Allium cepa [1] = experiment: Inhibition of germination of Allium cepa cv. Valenciana (onion) at 0.1 mM or 1 mM after 5 days relative to untreated control; format: functional
Triticum aestivum [2] = experiment: Inhibition of root length of Triticum aestivum cv. Cortex (wheat) at 0.1 mM or 1 mM after 5 days relative to untreated control; format: functional
How it was run: (§1)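 Wheat: 10 seeds per dish on filter paper with 5 mL test solution, 5 days in the dark at 25 °C, 10 replicates per concentration. Stock test solutions were 10^-3 or 10^-4 M in 10 mM MES, with lower levels made by dilution, all at pH 6.0. Parallel controls were run. Output is % difference from control.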

Triticum aestivum [3] = experiment: Inhibition of hypocotyl length of Triticum aestivum cv. Cortex (wheat) at 0.1 mM or 1 mM after 5 days relative to untreated control; format: functional; how it was run: as §1
Triticum aestivum [4] = experiment: Inhibition of germination of Triticum aestivum cv. Cortex (wheat) at 0.1 mM or 1 mM after 5 days relative to untreated control; format: functional; how it was run: as §1
Solanum lycopersicum [5] = experiment: Inhibition of hypocotyl length of Solanum lycopersicum cv. Tres Cantos (tomato) at 0.1 mM or 1 mM after 5 days relative to untreated control; format: functional
How it was run: (§2)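 Lettuce and tomato seeds, 25 per dish on filter paper, received 5 mL test solution. Incubation was 5 days in the dark at 25 °C, with four replicates per concentration. Solutions were made at 10^-3 or 10^-4 M in 10 mM MES, diluted serially, and adjusted to pH 6.0. Parallel controls were run. Results are % difference from control.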

Solanum lycopersicum [6] = experiment: Inhibition of root length of Solanum lycopersicum cv. Tres Cantos (tomato) at 0.1 mM or 1 mM after 5 days relative to untreated control; format: functional; how it was run: as §2
Lepidium sativum [7] = experiment: Inhibition of hypocotyl length of Lepidium sativum at 0.1 mM or 1 mM after 5 days relative to untreated control; format: functional
Allium cepa [8] = experiment: Inhibition of root length of Allium cepa cv. Valenciana (onion) at 0.1 mM or 1 mM after 5 days relative to untreated control; format: functional
Triticum aestivum [9] = experiment: Stimulation of hypocotyl length of Triticum aestivum cv. Cortex (wheat) at 0.1 mM or 1 mM after 5 days relative to untreated control; format: functional; how it was run: as §1
Allium cepa [10] = experiment: Stimulation of germination of Allium cepa cv. Valenciana (onion) at 0.1 mM or 1 mM after 5 days relative to untreated control; format: functional
Triticum aestivum [11] = experiment: Stimulation of root length of Triticum aestivum cv. Cortex (wheat) at 0.1 mM or 1 mM after 5 days relative to untreated control; format: functional; how it was run: as §1
Solanum lycopersicum [12] = experiment: Inhibition of germination of Solanum lycopersicum cv. Tres Cantos (tomato) at 0.1 mM or 1 mM after 5 days relative to untreated control; format: functional; how it was run: as §2
Lactuca sativa [13] = experiment: Inhibition of hypocotyl length of Lactuca sativa cv. Roman (lettuce) at 0.1 mM or 1 mM after 5 days relative to untreated control; format: functional; how it was run: as §2
Lactuca sativa [14] = experiment: Inhibition of root length of Lactuca sativa cv. Roman (lettuce) at 0.1 mM or 1 mM after 5 days relative to untreated control; format: functional; how it was run: as §2
Lactuca sativa [15] = experiment: Inhibition of germination of Lactuca sativa cv. Roman (lettuce) at 0.1 mM or 1 mM after 5 days relative to untreated control; format: functional; how it was run: as §2
Triticum aestivum [16] = experiment: Stimulation of germination of Triticum aestivum cv. Cortex (wheat) at 0.1 mM or 1 mM after 5 days relative to untreated control; format: functional; how it was run: as §1
Solanum lycopersicum [17] = experiment: Stimulation of hypocotyl length of Solanum lycopersicum cv. Tres Cantos (tomato) at 0.1 mM or 1 mM after 5 days relative to untreated control; format: functional; how it was run: as §2
Solanum lycopersicum [18] = experiment: Stimulation of root length of Solanum lycopersicum cv. Tres Cantos (tomato) at 0.1 mM or 1 mM after 5 days relative to untreated control; format: functional; how it was run: as §2
Solanum lycopersicum [19] = experiment: Stimulation of germination of Solanum lycopersicum cv. Tres Cantos (tomato) at 0.1 mM or 1 mM after 5 days relative to untreated control; format: functional; how it was run: as §2
Lepidium sativum [20] = experiment: Stimulation of hypocotyl length of Lepidium sativum at 0.1 mM or 1 mM after 5 days relative to untreated control; format: functional
Lepidium sativum [21] = experiment: Stimulation of root length of Lepidium sativum at 0.1 mM or 1 mM after 5 days relative to untreated control; format: functional
Lactuca sativa [22] = experiment: Stimulation of root length of Lactuca sativa cv. Roman (lettuce) at 0.1 mM or 1 mM after 5 days relative to untreated control; format: functional; how it was run: as §2
Lactuca sativa [23] = experiment: Stimulation of hypocotyl length of Lactuca sativa cv. Roman (lettuce) at 0.1 mM or 1 mM after 5 days relative to untreated control; format: functional; how it was run: as §2
Lactuca sativa [24] = experiment: Stimulation of germination of Lactuca sativa cv. Roman (lettuce) at 0.1 mM or 1 mM after 5 days relative to untreated control; format: functional; how it was run: as §2
Lepidium sativum [25] = experiment: Inhibition of root length of Lepidium sativum at 0.1 mM or 1 mM after 4 days relative to untreated control
Lepidium sativum [26] = experiment: Inhibition of germination of Lepidium sativum at 0.1 mM or 1 mM after 4 days relative to untreated control
Allium cepa [27] = experiment: Stimulation of root length of Allium cepa cv. Valenciana (onion) at 0.1 mM or 1 mM after 7 days relative to untreated control
Allium cepa [28] = experiment: Inhibition of hypocotyl length of Allium cepa cv. Valenciana (onion) at 0.1 mM or 1 mM after 7 days relative to untreated control
Allium cepa [29] = experiment: Stimulation of hypocotyl length of Allium cepa cv. Valenciana (onion) at 0.1 mM or 1 mM after 7 days relative to untreated control

Compound	inhibition (Allium cepa [1])	inhibition (Solanum lycopersicum [5])	inhibition (Lepidium sativum [7])	inhibition (Allium cepa [8])	Activity (Triticum aestivum [9])	Activity (Allium cepa [10])	Activity (Triticum aestivum [11])	inhibition (INH) (Lactuca sativa [13])	inhibition (Lactuca sativa [15])	Activity (Triticum aestivum [16])	Activity (Solanum lycopersicum [17])	Activity (Solanum lycopersicum [18])	Activity (Solanum lycopersicum [19])	Activity (Lepidium sativum [20])	Activity (Lepidium sativum [21])	Activity (Lactuca sativa [22])	Activity (Lactuca sativa [23])	Activity (Lactuca sativa [24])	inhibition (Lepidium sativum [25])	Activity (Lepidium sativum [26])	other results
C=C1CC[C@H]2[C@H](C)C(=O)O[C@@H]2[C@@]2(O)C(=C)[C@H](O)C[C@@H]12	inactive	inactive	inactive	inactive	20%	inactive	inactive	20%	inactive	inactive	inactive	inactive	inactive	inactive	inactive	<20%	20%	inactive	inactive	inactive	inhibition (Triticum aestivum [2]): inactive; inhibition (INH) (Triticum aestivum [3]): 20%; inhibition (Triticum aestivum [4]): inactive; inhibition (Solanum lycopersicum [6]): inactive; inhibition (Solanum lycopersicum [12]): inactive; inhibition (INH) (Lactuca sativa [14]): <20%; inhibition (Lepidium sativum [26]): inactive; Activity (Allium cepa [27]): inactive; inhibition (Allium cepa [28]): inactive; Activity (Allium cepa [29]): inactive
C=C1C(=O)O[C@H]2[C@H]1C[C@@H](O)C(=C)[C@@H]1C[C@@H](O)C(=C)[C@@]12O	inactive	inactive	inactive	inactive	20%	inactive	20%	<20%	inactive	inactive	inactive	inactive	<20%	inactive	inactive	20%	<20%	inactive	inactive	inactive	inhibition (INH) (Triticum aestivum [2]): 20%; inhibition (INH) (Triticum aestivum [3]): 20%; inhibition (Triticum aestivum [4]): inactive; inhibition (Solanum lycopersicum [6]): inactive; inhibition (INH) (Solanum lycopersicum [12]): <20%; inhibition (INH) (Lactuca sativa [14]): 20%; inhibition (Lepidium sativum [26]): inactive; Activity (Allium cepa [27]): inactive; inhibition (Allium cepa [28]): inactive; Activity (Allium cepa [29]): inactive
C=C1CC[C@H]2C(=C)CC[C@@H](C(=C)CO)[C@H](O)[C@@H]12	inactive	inactive	inactive	inactive	<20%	inactive	20%	<20%	inactive	inactive	inactive	<20%	20%	inactive	inactive	inactive	<20%	inactive	inactive	inactive	inhibition (INH) (Triticum aestivum [2]): 20%; inhibition (INH) (Triticum aestivum [3]): <20%; inhibition (Triticum aestivum [4]): inactive; inhibition (INH) (Solanum lycopersicum [6]): <20%; inhibition (INH) (Solanum lycopersicum [12]): 20%; inhibition (Lactuca sativa [14]): inactive; inhibition (Lepidium sativum [26]): inactive; Activity (Allium cepa [27]): inactive; inhibition (Allium cepa [28]): inactive; Activity (Allium cepa [29]): inactive
C=C1CC[C@H]2C(=C)CC[C@@H]3[C@H](OC(=O)[C@]3(O)CO)[C@@H]12	inactive	inactive	inactive	inactive	inactive	inactive	inactive	<20%	inactive	<20%	inactive	inactive	<20%	inactive	inactive	inactive	<20%	inactive	inactive	inactive	inhibition (Triticum aestivum [2]): inactive; inhibition (Triticum aestivum [3]): inactive; inhibition (INH) (Triticum aestivum [4]): <20%; inhibition (Solanum lycopersicum [6]): inactive; inhibition (INH) (Solanum lycopersicum [12]): <20%; inhibition (Lactuca sativa [14]): inactive; inhibition (Lepidium sativum [26]): inactive; Activity (Allium cepa [27]): inactive; inhibition (Allium cepa [28]): inactive; Activity (Allium cepa [29]): inactive
